Assay: Inhibition of yeast alpha-glucosidase pre-incubated for 10 mins followed by pNPG substrate addition and measured every 30 secs for 35 mins
Design: species or system Saccharomyces cerevisiae
Summary of the method: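 S. cerevisiae α-glucosidase (enzyme solution 2.0 U/mL) in 100 mM phosphate buffer, pH 7.5, with NaN3. Serial DMSO dilutions, nine concentrations, in triplicate. Preincubated 10 min at 28 °C, then p-NPG added (substrate solution 10 mM). A405 read every 30 s for 35 min. Inhibition taken from rate slope versus enzyme–substrate blanks; IC50 from three-parameter curve fit.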

SMILES | IC50
C[C@@H]1O[C@@H](Oc2c(-c3ccc(O)cc3)oc3cc(O)cc(O)c3c2=O)[C@H](OC(=O)/C=C\c2ccc(O)cc2)[C@H](O)[C@H]1OC(=O)/C=C/c1ccc(O)cc1 | 35.3 µM
C[C@@H]1O[C@@H](Oc2c(-c3ccc(O)cc3)oc3cc(O)cc(O)c3c2=O)[C@H](OC(=O)/C=C/c2ccc(O)cc2)[C@H](O)[C@H]1OC(=O)/C=C/c1ccc(O)cc1 | 12.9 µM
C[C@H]1O[C@H](O[C@H]2[C@H](O)[C@@H](O)[C@@H](O[C@H]3[C@H](O)[C@@H](O)C(O)O[C@@H]3CO)O[C@@H]2CO)[C@H](O)[C@@H](O)[C@@H]1N[C@H]1C=C(CO)[C@@H](O)[C@H](O)[C@H]1O (some centres undefined) [ACARBOSE] | 266 µM
COc1ccc(-c2oc3cc(O)cc(O)c3c(=O)c2O[C@@H]2O[C@@H](C)[C@H](OC(=O)/C=C\c3ccc(O)cc3)[C@@H](O)[C@H]2OC(=O)/C=C/c2ccc(O)cc2)cc1 | 6.8 µM
COc1ccc(-c2oc3cc(O)cc(O)c3c(=O)c2O[C@@H]2O[C@@H](C)[C@H](OC(=O)/C=C\c3ccc(O)cc3)[C@@H](O)[C@H]2OC(=O)/C=C\c2ccc(O)cc2)cc1 | 5.9 µM
COc1ccc(-c2oc3cc(O)cc(O)c3c(=O)c2O[C@@H]2O[C@@H](C)[C@H](OC(=O)/C=C/c3ccc(O)cc3)[C@@H](O)[C@H]2OC(=O)/C=C\c2ccc(O)cc2)cc1 | 10.1 µM
COc1ccc(-c2oc3cc(O)cc(O)c3c(=O)c2O[C@@H]2O[C@@H](C)[C@H](OC(=O)/C=C/c3ccc(O)cc3)[C@@H](O)[C@H]2OC(=O)/C=C/c2ccc(O)cc2)cc1 | 26.9 µM
C[C@@H]1O[C@@H](Oc2c(-c3ccc(O)cc3)oc3cc(O)cc(O)c3c2=O)[C@H](OC(=O)/C=C/c2ccc(O)cc2)[C@H](O)[C@H]1OC(=O)/C=C\c1ccc(O)cc1 | 16.1 µM
COc1ccc(-c2oc3cc(O)cc(O)c3c(=O)c2O[C@@H]2O[C@@H](C)[C@H](OC(=O)/C=C\c3ccc(O)cc3)[C@@H](O)[C@H]2OC(=O)/C=C/c2ccc(O)cc2)cc1O | 28.2 µM
